We go through one molecule from ChEMBL document CHEMBL1944565, “Exploration of α-aminophosphonate N-derivatives as novel, potent and selective inhibitors of protein tyrosine phosphatases” (Eur J Med Chem, 2012).

The target of assay [1] is T1, Tyrosine-protein phosphatase non-receptor type 1 (Homo sapiens, UniProt P18031).
T1 sequence (P18031 whole entry): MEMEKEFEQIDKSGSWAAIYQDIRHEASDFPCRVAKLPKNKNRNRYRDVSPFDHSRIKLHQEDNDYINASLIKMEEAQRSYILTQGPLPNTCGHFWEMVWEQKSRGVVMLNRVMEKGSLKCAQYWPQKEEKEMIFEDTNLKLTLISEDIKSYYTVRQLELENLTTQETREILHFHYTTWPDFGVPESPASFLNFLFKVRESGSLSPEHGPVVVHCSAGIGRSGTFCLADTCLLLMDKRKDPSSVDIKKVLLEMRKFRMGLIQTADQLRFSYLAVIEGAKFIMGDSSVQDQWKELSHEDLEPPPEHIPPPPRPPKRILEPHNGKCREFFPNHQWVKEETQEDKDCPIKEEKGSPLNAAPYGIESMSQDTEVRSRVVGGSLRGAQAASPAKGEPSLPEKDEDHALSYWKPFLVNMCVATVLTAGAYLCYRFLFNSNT
The experiment in a line: Inhibition of human PTP1B using p-nitrophenol phosphate as substrate incubated for 35 mins prior to substrate addition measured after 30 mins by spectrophotometry. In short, it runs like this: (§1)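 Recombinant human phosphatase, expressed and purified, in 20 mM MOPS pH 7.2 with 50 mM NaCl. Preincubated with inhibitor at various concentrations for 35 min at 37 °C. p-NPP (0.1 M stock) added and reaction run about 30 min, then stopped with 2 M NaOH.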

Assay [2] concerns the target T2, Tyrosine-protein phosphatase non-receptor type 2 (Homo sapiens, UniProt P17706).
T2 sequence (P17706 whole entry): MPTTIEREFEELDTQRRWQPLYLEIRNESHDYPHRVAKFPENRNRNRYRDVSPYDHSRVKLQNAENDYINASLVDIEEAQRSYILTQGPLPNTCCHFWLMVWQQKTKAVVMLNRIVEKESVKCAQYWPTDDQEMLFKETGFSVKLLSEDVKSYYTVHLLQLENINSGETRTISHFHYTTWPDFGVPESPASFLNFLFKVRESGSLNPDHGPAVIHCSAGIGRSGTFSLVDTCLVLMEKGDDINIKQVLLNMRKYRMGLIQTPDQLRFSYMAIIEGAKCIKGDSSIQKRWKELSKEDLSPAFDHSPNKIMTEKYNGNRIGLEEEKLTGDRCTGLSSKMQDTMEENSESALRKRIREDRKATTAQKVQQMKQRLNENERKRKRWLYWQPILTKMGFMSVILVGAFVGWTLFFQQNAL
Kind of assay: Inhibition of human TCPTP using p-nitrophenol phosphate as substrate incubated for 35 mins prior to substrate addition measured after 30 mins by spectrophotometry. In short, it runs like this:
as §1

In assay [3] the target is T3, Tyrosine-protein phosphatase non-receptor type 9 (Homo sapiens, UniProt P43378).
T3 sequence (P43378 whole entry): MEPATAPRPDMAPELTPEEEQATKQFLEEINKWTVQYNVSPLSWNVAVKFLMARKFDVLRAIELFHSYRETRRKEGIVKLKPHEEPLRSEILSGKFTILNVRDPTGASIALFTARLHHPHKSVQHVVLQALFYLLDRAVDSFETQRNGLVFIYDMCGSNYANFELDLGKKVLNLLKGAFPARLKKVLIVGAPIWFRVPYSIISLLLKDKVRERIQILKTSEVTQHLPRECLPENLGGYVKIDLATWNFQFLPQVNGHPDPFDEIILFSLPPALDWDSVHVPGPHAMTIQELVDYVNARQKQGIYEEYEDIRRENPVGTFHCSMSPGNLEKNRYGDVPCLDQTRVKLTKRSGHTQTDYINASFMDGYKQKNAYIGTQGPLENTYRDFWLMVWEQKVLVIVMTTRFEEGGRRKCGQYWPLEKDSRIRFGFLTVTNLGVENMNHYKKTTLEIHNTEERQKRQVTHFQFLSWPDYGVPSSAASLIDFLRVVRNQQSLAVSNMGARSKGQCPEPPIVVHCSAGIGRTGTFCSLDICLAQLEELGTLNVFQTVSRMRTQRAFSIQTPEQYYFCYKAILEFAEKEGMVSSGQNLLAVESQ
The experiment in a line: Inhibition of human PTP-MEG2 using p-nitrophenol phosphate as substrate incubated for 35 mins prior to substrate addition measured after 30 mins by spectrophotometry. Summed up: as §1

In assay [4] the target is Tyrosine-protein phosphatase non-receptor type 6 (Homo sapiens, UniProt P29350). The experiment in a line: Inhibition of human SHP1 using p-nitrophenol phosphate as substrate incubated for 35 mins prior to substrate addition measured after 30 mins by spectrophotometry. Summed up: as §1
Chain of Tyrosine-protein phosphatase non-receptor type 6 (P29350 whole entry): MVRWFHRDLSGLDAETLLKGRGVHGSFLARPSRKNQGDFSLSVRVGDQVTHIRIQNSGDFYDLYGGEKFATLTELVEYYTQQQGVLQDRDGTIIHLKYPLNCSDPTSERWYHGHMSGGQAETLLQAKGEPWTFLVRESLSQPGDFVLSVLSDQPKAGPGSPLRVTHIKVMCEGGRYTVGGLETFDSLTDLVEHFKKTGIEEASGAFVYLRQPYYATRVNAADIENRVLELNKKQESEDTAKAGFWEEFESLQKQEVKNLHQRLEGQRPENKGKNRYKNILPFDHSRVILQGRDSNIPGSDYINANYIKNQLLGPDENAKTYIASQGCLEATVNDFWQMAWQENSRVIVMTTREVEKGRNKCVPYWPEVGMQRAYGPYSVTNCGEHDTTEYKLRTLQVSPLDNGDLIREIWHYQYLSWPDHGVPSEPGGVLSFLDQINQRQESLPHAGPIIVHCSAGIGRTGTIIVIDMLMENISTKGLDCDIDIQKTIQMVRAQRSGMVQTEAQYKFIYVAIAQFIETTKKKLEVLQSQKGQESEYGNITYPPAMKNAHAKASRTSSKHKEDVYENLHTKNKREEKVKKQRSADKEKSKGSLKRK
Assay [5] has as its target T4, Tyrosine-protein phosphatase non-receptor type 11 (Homo sapiens, UniProt Q06124).
T4 sequence (Q06124 whole entry): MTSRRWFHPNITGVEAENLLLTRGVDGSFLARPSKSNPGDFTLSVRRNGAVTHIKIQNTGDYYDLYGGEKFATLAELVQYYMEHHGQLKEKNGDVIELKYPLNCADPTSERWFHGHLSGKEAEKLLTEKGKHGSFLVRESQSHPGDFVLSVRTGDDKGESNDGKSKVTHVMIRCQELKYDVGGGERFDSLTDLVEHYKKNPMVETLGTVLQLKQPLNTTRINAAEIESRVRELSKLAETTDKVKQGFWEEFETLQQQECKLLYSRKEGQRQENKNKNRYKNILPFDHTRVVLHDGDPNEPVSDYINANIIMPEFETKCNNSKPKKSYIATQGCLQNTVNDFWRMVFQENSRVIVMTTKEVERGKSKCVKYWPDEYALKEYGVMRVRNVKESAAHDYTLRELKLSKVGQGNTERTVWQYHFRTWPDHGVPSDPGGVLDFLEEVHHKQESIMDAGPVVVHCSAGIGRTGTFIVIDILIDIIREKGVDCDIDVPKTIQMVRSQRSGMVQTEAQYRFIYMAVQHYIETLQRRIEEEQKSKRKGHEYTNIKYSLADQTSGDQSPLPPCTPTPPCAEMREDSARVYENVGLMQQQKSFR
The experiment in a line: Inhibition of human SHP2 using p-nitrophenol phosphate as substrate incubated for 35 mins prior to substrate addition measured after 30 mins by spectrophotometry. In short, it runs like this:
as §1

In assay [6] the test system is HepG2. The experiment in a line: Cytotoxicity against human HepG2 cells after 48 hrs by MTT assay. Format: functional, cell-based. In short, it runs like this: (§2)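 HepG2 or MCF7 cells in DMEM with 10% FBS and penicillin/streptomycin, 37 °C, 5% CO2. Plated overnight, then exposed to a range of concentrations for 48 h with DMSO held at 1.0% in samples and control. MTT (5 mg/mL stock) added for 4 h at 37 °C, formazan dissolved in DMSO, OD read at 490 nm. Viability % = T/C × 100, averaged over six wells.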

The test system of a further assay is MCF7. Kind of assay: Cytotoxicity against human MCF7 cells after 48 hrs by MTT assay. It counts as functional, cell-based. Summed up: as §2
On the technique in general: Formazan colour is commonly taken as a measure of viable cells.

For assay [7], the system named is HepG2. The experiment in a line: Induction of apoptosis in human HepG2 cells at 50 uM after 48 hrs by AnnexinV-FITC/PI flow cytometric analysis. Format: functional, cell-based. Summed up:
(§3)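 HepG2 cells exposed to 50, 100 or 300 μM for 48 h. Harvested, washed twice in ice-cold 0.85% NaCl, then resuspended in binding buffer with Annexin V-FITC and PI. Stained 15 min in the dark at room temperature and analysed by flow cytometry within 1 h. Viable, early/late apoptotic and necrotic fractions quantified from annexin V binding and PI uptake; mean ± SD, n = 3.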
For orientation: In flow cytometry, cells or beads pass a laser one at a time.

For assay [8], the system named is HepG2. The experiment in a line: Induction of apoptosis in human HepG2 cells assessed as apoptotic cells at 100 uM after 48 hrs by AnnexinV-FITC/PI flow cytometric analysis. Format: functional. In short, it runs like this:
as §3

The subject of assay [9] is HepG2. The experiment in a line: Induction of necrosis in human HepG2 cells assessed as necrotic cells at 100 uM after 48 hrs by AnnexinV-FITC/PI flow cytometric analysis. Format: functional. Summed up:
as §3

Assay [10] has as its system HepG2. The experiment in a line: Induction of apoptosis in human HepG2 cells assessed as apoptotic cells at 300 uM after 48 hrs by AnnexinV-FITC/PI flow cytometric analysis. Format: functional. In short, it runs like this: as §3
Assay [11] relates to HepG2. Kind of assay: Induction of necrosis in human HepG2 cells assessed as necrotic cells at 300 uM after 48 hrs by AnnexinV-FITC/PI flow cytometric analysis. It counts as functional. Summed up:
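HepG2 cells grown in DMEM with 10% FBS and penicillin/streptomycin at 37 °C under 5% CO2, then exposed for 48 h to three concentrations (50, 100, 300). Cells were washed twice in ice-cold 0.85% NaCl and stained with annexin V-FITC and PI in binding buffer for 15 min in the dark at room temperature. Flow cytometry within 1 h sorted necrotic cells by annexin V binding and PI uptake; mean ± SD, n = 3.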

Assay [12] addresses T5, Tyrosine-protein phosphatase non-receptor type 1 (Homo sapiens) (UniProt P18031).
T5 sequence (whole entry): T1 sequence (P18031 whole entry)

Assay [13] addresses T5, Tyrosine-protein phosphatase non-receptor type 1 (Homo sapiens). The source holds these as a separate data set.
For assay [14] the target is unchanged. The source holds these as a separate data set.

Molecules are shown by their SMILES. Calls of active or inactive are those of the source. The calls are words filed in the database; no cut-off is given here.

Usually IC50 stands for the concentration needed to halve the response being measured. Low readings indicate inhibition by little substance, high ones a need for much substance. As to `O=P(O)(O)[C@H](Nc1ccc(O)cc1)c1ccccc1O`, the half-maximal inhibitory concentration (IC50) in assay [1] is 6.64 µM; in [2], 14.4 µM; in assay [3] it was 160 µM; in assay [4], above 10000 µM; in [5] it was above 10000 µM. Also, the Activity entry in the assay on HepG2 [6] was “Dose-dependent effect”; with MCF7, “Dose-dependent effect”; in the assay on HepG2 [8] it was 7.2%; in the assay on HepG2 [9], 1.9%; with HepG2 [10] it was 69.7%; in the assay on HepG2 [11] it was 22.7%. The outcome in the assay on HepG2 [7] was inactive. This molecule yielded a Kic in assay [12] of 4.4 µM. The Ka in assay [13] was 2.23 ×10⁵ /M; in assay [14], 2.27 ×10⁵ /M.
